{"source": "ChEMBL document CHEMBL1155999", "about": "“Discovery and biological profile of isoindolinone derivatives as novel metabotropic glutamate receptor 1 antagonists: a potential treatment for psychotic disorders” (Bioorg Med Chem Lett, 2009)", "key": {"[1]": {"biological_target": "T1, Metabotropic glutamate receptor 1 (Homo sapiens, UniProt Q13255)", "T1 sequence (Q13255 whole entry)": "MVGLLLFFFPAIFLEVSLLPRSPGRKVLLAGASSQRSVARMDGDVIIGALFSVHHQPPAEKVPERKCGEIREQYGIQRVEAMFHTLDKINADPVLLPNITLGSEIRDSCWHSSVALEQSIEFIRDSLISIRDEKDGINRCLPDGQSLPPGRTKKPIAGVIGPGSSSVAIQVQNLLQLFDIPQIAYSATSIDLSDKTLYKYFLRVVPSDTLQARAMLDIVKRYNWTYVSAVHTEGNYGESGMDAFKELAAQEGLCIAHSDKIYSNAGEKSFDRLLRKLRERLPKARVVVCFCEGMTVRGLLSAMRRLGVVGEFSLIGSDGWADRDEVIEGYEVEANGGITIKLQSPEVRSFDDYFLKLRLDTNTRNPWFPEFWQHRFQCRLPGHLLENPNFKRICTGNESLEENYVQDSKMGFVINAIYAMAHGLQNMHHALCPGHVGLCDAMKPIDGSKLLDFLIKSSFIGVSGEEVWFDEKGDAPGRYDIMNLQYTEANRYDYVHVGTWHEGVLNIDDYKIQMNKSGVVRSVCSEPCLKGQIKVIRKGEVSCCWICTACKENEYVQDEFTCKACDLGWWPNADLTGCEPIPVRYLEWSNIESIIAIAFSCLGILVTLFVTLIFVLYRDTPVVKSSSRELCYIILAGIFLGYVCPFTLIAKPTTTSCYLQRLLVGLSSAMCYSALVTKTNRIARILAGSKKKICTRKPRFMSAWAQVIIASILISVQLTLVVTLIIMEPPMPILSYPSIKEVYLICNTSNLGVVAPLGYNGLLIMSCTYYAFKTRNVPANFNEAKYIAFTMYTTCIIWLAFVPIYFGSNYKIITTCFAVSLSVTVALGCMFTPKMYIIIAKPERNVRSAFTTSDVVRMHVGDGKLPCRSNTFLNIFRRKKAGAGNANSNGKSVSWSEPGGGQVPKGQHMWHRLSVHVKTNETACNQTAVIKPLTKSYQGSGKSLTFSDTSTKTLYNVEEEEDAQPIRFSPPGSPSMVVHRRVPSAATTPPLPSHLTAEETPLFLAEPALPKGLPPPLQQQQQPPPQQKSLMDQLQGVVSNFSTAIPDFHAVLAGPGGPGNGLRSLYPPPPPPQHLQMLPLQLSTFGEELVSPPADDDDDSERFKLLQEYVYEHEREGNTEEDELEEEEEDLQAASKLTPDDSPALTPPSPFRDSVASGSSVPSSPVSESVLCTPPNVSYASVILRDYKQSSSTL", "experiment": "Antagonist activity at human mGluR1 receptor expressed in CHO cell membranes assessed as inhibition of L-glutamate-induced calcium mobilization by FLIPR", "format": "functional, cell-based", "summary_of_the_method": "(§1)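 Human mGluR1a stably expressed in CHO cells; antagonism read as inhibition of the intracellular Ca2+ rise on FLIPR. IC50 is the mean of at least three independent determinations, each run in duplicate, reported ± SEM.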"}, "[2]": {"biological_target": "Metabotropic glutamate receptor 5 (Homo sapiens, UniProt P41594)", "sequence (P41594 whole entry)": "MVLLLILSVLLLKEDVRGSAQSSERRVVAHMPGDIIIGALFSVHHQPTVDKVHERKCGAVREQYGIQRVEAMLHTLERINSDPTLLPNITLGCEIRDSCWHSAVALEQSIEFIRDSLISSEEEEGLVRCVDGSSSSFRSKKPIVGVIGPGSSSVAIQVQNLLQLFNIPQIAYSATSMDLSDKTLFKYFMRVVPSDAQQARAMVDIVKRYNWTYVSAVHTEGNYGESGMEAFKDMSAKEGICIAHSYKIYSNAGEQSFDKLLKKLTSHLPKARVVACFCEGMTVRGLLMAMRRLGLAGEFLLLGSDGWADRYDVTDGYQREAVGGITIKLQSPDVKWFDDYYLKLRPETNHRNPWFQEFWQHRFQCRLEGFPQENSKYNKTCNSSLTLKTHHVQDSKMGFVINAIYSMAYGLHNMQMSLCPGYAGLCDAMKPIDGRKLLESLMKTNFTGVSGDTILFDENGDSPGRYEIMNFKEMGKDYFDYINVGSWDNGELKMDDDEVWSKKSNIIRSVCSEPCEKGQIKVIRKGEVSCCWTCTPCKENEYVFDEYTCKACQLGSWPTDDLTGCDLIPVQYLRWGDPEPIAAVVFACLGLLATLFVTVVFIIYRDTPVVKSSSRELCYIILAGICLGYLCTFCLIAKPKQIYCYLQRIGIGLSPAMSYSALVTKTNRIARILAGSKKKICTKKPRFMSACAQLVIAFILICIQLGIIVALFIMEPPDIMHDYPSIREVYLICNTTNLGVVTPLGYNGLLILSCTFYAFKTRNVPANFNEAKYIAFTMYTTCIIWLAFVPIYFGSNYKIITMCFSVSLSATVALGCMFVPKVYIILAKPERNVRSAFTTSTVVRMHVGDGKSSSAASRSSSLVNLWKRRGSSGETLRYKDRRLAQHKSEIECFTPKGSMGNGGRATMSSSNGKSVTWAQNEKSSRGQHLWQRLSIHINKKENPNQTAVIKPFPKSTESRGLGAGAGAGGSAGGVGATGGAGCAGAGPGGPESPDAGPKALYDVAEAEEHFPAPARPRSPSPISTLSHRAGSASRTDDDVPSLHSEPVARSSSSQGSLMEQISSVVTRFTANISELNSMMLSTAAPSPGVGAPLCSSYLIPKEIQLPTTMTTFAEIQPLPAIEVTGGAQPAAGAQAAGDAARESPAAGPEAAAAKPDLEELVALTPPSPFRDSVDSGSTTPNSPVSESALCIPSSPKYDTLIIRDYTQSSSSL", "experiment": "Antagonist activity at human mGluR5 receptor expressed in CHO cell membranes assessed as inhibition of L-glutamate-induced calcium mobilization by FLIPR", "format": "functional, cell-based"}, "[3]": {"experiment": "Octanol to water distribution coefficient, log D at pH 7.4", "format": "physicochemical"}, "[4]": {"experiment": "Plasma clearance in rat at 3 mg/kg, po and 1 mg/kg, iv", "format": "ADME, organism-based", "summary_of_the_method": "(§2)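 Rats dosed orally at 3 mg/kg and intravenously at 1 mg/kg. Oral bioavailability (F), half-life and total plasma clearance were derived from the plasma profiles.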"}, "[5]": {"experiment": "Half life in rat at 3 mg/kg, po and 1 mg/kg, iv", "format": "ADME, organism-based", "conditions": "in vivo", "summary_of_the_method": "as §2"}, "[6]": {"experiment": "Oral bioavailability in rat at 3 mg/kg", "format": "ADME, organism-based", "conditions": "in vivo", "summary_of_the_method": "as §2"}, "[7]": {"biological_target": "Metabotropic glutamate receptor 2 (Homo sapiens, UniProt Q14416)", "sequence (Q14416 whole entry)": "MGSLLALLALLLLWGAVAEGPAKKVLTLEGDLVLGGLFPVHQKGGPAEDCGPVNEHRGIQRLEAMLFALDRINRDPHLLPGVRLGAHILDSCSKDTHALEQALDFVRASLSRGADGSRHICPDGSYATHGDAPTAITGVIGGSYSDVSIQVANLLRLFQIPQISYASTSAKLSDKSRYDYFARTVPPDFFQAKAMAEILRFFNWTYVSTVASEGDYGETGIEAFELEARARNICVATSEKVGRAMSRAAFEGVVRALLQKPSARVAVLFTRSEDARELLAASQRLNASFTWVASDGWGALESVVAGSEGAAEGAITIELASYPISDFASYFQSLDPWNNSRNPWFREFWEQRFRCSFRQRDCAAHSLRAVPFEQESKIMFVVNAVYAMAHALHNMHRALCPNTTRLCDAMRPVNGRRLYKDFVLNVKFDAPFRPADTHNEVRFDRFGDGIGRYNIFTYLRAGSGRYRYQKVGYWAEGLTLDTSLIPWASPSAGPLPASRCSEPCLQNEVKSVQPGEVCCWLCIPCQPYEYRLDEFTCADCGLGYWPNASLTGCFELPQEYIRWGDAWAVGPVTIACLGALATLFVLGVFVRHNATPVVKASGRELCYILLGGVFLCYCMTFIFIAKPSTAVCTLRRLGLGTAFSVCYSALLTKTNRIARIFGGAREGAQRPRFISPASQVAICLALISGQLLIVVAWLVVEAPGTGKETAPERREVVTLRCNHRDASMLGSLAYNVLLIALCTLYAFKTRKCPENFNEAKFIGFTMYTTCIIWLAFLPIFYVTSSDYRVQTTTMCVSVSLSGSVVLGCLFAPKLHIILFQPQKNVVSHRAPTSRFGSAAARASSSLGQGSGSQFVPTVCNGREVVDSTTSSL", "experiment": "Antagonist activity at human mGluR2 receptor expressed in CHO cell membranes assessed as inhibition of L-glutamate-induced calcium mobilization by FLIPR", "format": "functional, cell-based"}, "Rattus norvegicus [8]": {"tested_on": "Rattus norvegicus", "experiment": "Induction of catalepsy in rat at 30 mg/kg, po"}, "[9]": {"experiment": "Plasma clearance in rat at 1 mg/kg, po and 0.3 mg/kg, iv", "format": "ADME, organism-based", "summary_of_the_method": "(§3)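 Rats dosed orally at 1 mg/kg and intravenously at 0.3 mg/kg. Oral bioavailability, half-life and total plasma clearance were derived from the plasma profiles.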"}, "[10]": {"biological_target": "Metabotropic glutamate receptor 1 (Rattus norvegicus, UniProt P23385)", "experiment": "Antagonist activity at rat mGluR1 receptor expressed in CHO cell membranes assessed as inhibition of L-glutamate-induced calcium mobilization by FLIPR", "format": "functional, cell-based"}, "[11]": {"experiment": "Oral bioavailability in rat at 1 mg/kg", "format": "ADME, organism-based", "conditions": "in vivo", "summary_of_the_method": "as §3"}, "Rattus norvegicus [12]": {"tested_on": "Rattus norvegicus", "experiment": "Antipsychotic-like effect in rat assessed as inhibition of MAP-induced prepulse inhibition at 1 mg/kg, po", "format": "functional, organism-based", "design": "dose 1 mg/kg", "summary_of_the_method": "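Rat prepulse inhibition model of methamphetamine-induced disruption. Test article given orally at 1 mg/kg.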"}, "Mus musculus": {"tested_on": "Mus musculus", "experiment": "Plasma concentration in mouse at 1 mg/kg, po after 30 mins"}, "Brain": {"tested_on": "Brain", "experiment": "Drug uptake in mouse brain at 1 mg/kg, po after 30 mins", "conditions": "in vivo, 0.5 h"}, "[13]": {"biological_target": "Metabotropic glutamate receptor 8 (Homo sapiens, UniProt O00222)", "sequence (O00222 whole entry)": "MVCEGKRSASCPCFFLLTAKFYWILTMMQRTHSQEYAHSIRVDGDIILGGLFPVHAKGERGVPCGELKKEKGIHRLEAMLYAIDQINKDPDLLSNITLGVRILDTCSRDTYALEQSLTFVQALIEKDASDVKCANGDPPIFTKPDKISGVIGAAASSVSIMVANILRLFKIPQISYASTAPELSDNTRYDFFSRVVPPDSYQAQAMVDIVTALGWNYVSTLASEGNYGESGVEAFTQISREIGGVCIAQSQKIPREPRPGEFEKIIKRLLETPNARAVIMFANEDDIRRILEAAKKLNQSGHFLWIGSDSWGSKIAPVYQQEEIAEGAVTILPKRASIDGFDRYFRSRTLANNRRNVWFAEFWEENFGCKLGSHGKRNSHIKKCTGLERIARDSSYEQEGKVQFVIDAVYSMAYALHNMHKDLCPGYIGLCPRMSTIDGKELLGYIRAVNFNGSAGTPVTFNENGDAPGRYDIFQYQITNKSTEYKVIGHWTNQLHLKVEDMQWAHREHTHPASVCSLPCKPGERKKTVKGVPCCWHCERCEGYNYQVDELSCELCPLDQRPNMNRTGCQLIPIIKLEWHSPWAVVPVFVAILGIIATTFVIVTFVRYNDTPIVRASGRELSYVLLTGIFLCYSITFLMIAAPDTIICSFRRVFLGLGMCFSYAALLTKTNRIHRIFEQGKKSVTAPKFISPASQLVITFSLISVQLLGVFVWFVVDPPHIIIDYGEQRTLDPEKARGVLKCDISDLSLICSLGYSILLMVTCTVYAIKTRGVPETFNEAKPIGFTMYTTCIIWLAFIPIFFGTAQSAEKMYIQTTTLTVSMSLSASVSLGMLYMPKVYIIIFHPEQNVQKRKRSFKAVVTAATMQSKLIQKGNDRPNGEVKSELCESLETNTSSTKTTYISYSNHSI", "experiment": "Antagonist activity at human mGluR8 receptor expressed in CHO cell membranes assessed as inhibition of L-glutamate-induced calcium mobilization by FLIPR", "format": "functional, cell-based"}, "[14]": {"experiment": "Half life in rat at 1 mg/kg, po and 0.3 mg/kg, iv", "format": "ADME, organism-based", "conditions": "in vivo", "summary_of_the_method": "as §3"}, "[15]": {"biological_target": "T1, Metabotropic glutamate receptor 1", "experiment": "Antagonist activity at human mGluR1 receptor quisqualic acid binding site expressed in CHO cell membranes assessed as inhibition of L-glutamate-induced calcium mobilization by FLIPR", "format": "functional", "summary_of_the_method": "as §1"}}, "note": "pIC50: −log10 of the molar value. The source made the active and inactive calls. The rule behind the calls is not given here."}
{"smiles": "Cc1c(-c2ccc(C(=O)N3CCCC3)cc2)nnn1-c1cccnc1", "values": [{"measurement": "pIC50", "setting": "[1]", "value": 5.74}]}
{"smiles": "Cc1c(-c2ccc3c(c2)CN(C2CC2)C3=O)nnn1-c1cccnc1F", "values": [{"measurement": "pIC50", "setting": "[2]", "value": 5.27}, {"measurement": "logD", "setting": "[3]", "value": 1.9}, {"measurement": "pIC50", "setting": "[1]", "value": 8.46}, {"measurement": "clearance", "setting": "[4]", "value": 0.486, "unit": "L/h/kg"}, {"measurement": "half-life", "setting": "[5]", "value": 36, "unit": "min"}, {"measurement": "bioavailability", "setting": "[6]", "value": 100, "unit": "%"}]}
{"smiles": "Cc1c(-c2ccc3c(c2)CN(C(C)C)C3=O)nnn1-c1cccnc1F", "values": [{"measurement": "pIC50", "setting": "[2]", "value": 5.64}, {"measurement": "logD", "setting": "[3]", "value": 2.2}, {"measurement": "pIC50", "setting": "[1]", "value": 8.26}, {"measurement": "clearance", "setting": "[4]", "value": 0.354, "unit": "L/h/kg"}, {"measurement": "half-life", "setting": "[5]", "value": 132, "unit": "min"}, {"measurement": "bioavailability", "setting": "[6]", "value": 96, "unit": "%"}]}
{"smiles": "Cc1c(-c2ccc3ccccc3c2)nnn1-c1cccnc1", "values": [{"measurement": "pIC50", "setting": "[1]", "value": 6.52}]}
{"smiles": "Cc1c(-c2ccc(C(=O)N(C)C(C)C)cc2)nnn1-c1cccnc1", "values": [{"measurement": "pIC50", "setting": "[1]", "value": 6.06}]}
{"smiles": "Cc1c(-c2cccc(C(=O)OC(C)C)c2)nnn1-c1cccnc1", "values": [{"measurement": "pIC50", "setting": "[1]", "value": 5.62}]}
{"smiles": "CC(=O)c1ccc(-c2nnn(-c3cccnc3)c2C)cc1", "values": [{"measurement": "pIC50", "setting": "[1]", "value": 6.33}]}
{"smiles": "Cc1nc2cc(-c3nnn(-c4cccnc4)c3C)ccc2s1", "values": [{"measurement": "pIC50", "setting": "[1]", "value": 5.82}]}
{"smiles": "Cc1c(-c2ccc3ncccc3c2)nnn1-c1cccnc1", "values": [{"measurement": "pIC50", "setting": "[1]", "value": 8.31}]}
{"smiles": "Cc1c(-c2ccc(C(=O)c3ccccc3)cc2)nnn1-c1cccnc1", "values": [{"measurement": "pIC50", "setting": "[1]", "value": 5.41}]}
{"smiles": "Cc1c(-c2ccc3c(c2)CC(C)(C)C3=O)nnn1-c1cccnc1", "values": [{"measurement": "pIC50", "setting": "[1]", "value": 7.96}]}
{"smiles": "CCC(=O)c1ccc(-c2nnn(-c3cccnc3)c2C)cc1", "values": [{"measurement": "pIC50", "setting": "[1]", "value": 6.77}]}
{"smiles": "Cc1c(-c2ccc3[nH]ccc3c2)nnn1-c1cccnc1", "values": [{"measurement": "pIC50", "setting": "[1]", "value": 6.60}]}
{"smiles": "Cc1c(-c2ccc(C(=O)C3CC3)cc2)nnn1-c1cccnc1", "values": [{"measurement": "pIC50", "setting": "[1]", "value": 7.66}]}
{"smiles": "Cc1c(-c2ccc(C(=O)NC(C)C)cc2)nnn1-c1cccnc1", "values": [{"measurement": "pIC50", "setting": "[1]", "value": 6.68}]}
{"smiles": "Cc1c(-c2ccc3c(c2)CC(C2CC2)C3=O)nnn1-c1cccnc1", "note": "(stereo not drawn)", "values": [{"measurement": "pIC50", "setting": "[1]", "value": 8.59}]}
{"smiles": "Cc1c(-c2ccc3c(c2)CN(C(C)C)C3=O)nnn1-c1ccc(F)cc1F", "values": [{"measurement": "pIC50", "setting": "[7]", "value": "< 5.00"}, {"measurement": "Activity", "setting": "Rattus norvegicus [8]", "value": "inactive"}, {"measurement": "clearance", "setting": "[9]", "value": 1.2, "unit": "L/h/kg"}, {"measurement": "pIC50", "setting": "[10]", "value": 8.44}, {"measurement": "bioavailability", "setting": "[11]", "value": 46, "unit": "%"}, {"measurement": "Activity", "setting": "Rattus norvegicus [12]", "value": "Active"}, {"measurement": "concentration at 0.5 h", "setting": "Mus musculus", "value": 0.17, "unit": "µM"}, {"measurement": "Drug uptake", "setting": "Brain", "value": 0.45, "unit": "nmol/g"}, {"measurement": "pIC50", "setting": "[13]", "value": "< 5.00"}, {"measurement": "half-life", "setting": "[14]", "value": 42, "unit": "min"}, {"measurement": "pIC50", "setting": "[15]", "value": "< 5.00"}]}
{"smiles": "CCN1Cc2cc(-c3nnn(-c4cccnc4F)c3C)ccc2C1=O", "values": [{"measurement": "pIC50", "setting": "[2]", "value": 5.96}, {"measurement": "logD", "setting": "[3]", "value": 1.8}, {"measurement": "pIC50", "setting": "[1]", "value": 8.48}, {"measurement": "clearance", "setting": "[4]", "value": 1.14, "unit": "L/h/kg"}, {"measurement": "half-life", "setting": "[5]", "value": 18, "unit": "min"}, {"measurement": "bioavailability", "setting": "[6]", "value": 62, "unit": "%"}]}
{"smiles": "Cc1c(-c2ccc(C(=O)OC(C)C)cc2)nnn1-c1cccnc1", "values": [{"measurement": "pIC50", "setting": "[1]", "value": 7.48}]}
{"smiles": "Cc1c(C2=CCN(C(=O)N(C)C(C)C)CC2)nnn1-c1cccnc1F", "values": [{"measurement": "pIC50", "setting": "[2]", "value": "< 5.00"}, {"measurement": "half-life", "setting": "[5]", "value": 12, "unit": "min"}]}
{"smiles": "CCCN1Cc2cc(-c3nnn(-c4cccnc4F)c3C)ccc2C1=O", "values": [{"measurement": "pIC50", "setting": "[2]", "value": 5.55}, {"measurement": "logD", "setting": "[3]", "value": 2.3}, {"measurement": "pIC50", "setting": "[1]", "value": 8.44}, {"measurement": "clearance", "setting": "[4]", "value": 0.33, "unit": "L/h/kg"}, {"measurement": "half-life", "setting": "[5]", "value": 60, "unit": "min"}, {"measurement": "bioavailability", "setting": "[6]", "value": 100, "unit": "%"}]}
{"smiles": "Cc1c(-c2ccc3c(c2)CCC3=O)nnn1-c1cccnc1", "values": [{"measurement": "pIC50", "setting": "[1]", "value": 7.16}]}
